Laboratory results: ChEMBL document CHEMBL2390862, “Enmein-type diterpenoid analogs from natural kaurene-type oridonin: Synthesis and their antitumor biological evaluation” (Eur J Med Chem, 2013)

Experiments:
Bel-7402 [1] = assay: Induction of mitochondrial membrane depolarization in human Bel7402 cells assessed as normal cells at 0.3 uM after 48 hrs by JC-1 staining-based flow cytometry; assay type: functional
Bel-7402 [2] = assay: Cell cycle arrest in human Bel7402 cells assessed as accumulation at G2/M phase at 0.15 uM after 48 hrs by propidium iodide staining-based FACS analysis (reference value: 12.60 %); assay type: functional
Procedure, shortened: (§1)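 Bel-7402 cells seeded at 5.0 × 10³ cells/well and incubated 24 h at 37 °C, then exposed to test compound or DMSO solvent control for 48 h. Cells fixed in 70% ethanol, RNase-treated, PI-stained; DNA content of nuclei measured by flow cytometry.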

Bel-7402 [3] = assay: Induction of apoptosis in human Bel7402 cells assessed as early and late apoptotic cells at 0.15 uM after 2 days by Annexin-V/FITC-propidium iodide staining-based flow cytometry (reference value: 4.8 %); assay type: functional
Bel-7402 [4] = assay: Induction of mitochondrial membrane depolarization in human Bel7402 cells assessed as normal cells at 0.6 uM after 48 hrs by JC-1 staining-based flow cytometry; assay type: functional
MGC-803 = assay: Cytotoxicity against human MGC803 cells after 72 hrs by MTT assay; assay type: functional, cell-based; settings: MGC-803, 72 h
Procedure, shortened: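 K562, CaEs-17, Bel-7402 and MGC-803 cells in log phase seeded at 5 × 10⁴ cells/mL, incubated with or without test compounds at 37 °C, 5% CO₂; after 72 h MTT (5 mg/mL stock) added for 4 h, formazan dissolved in DMSO, OD read at 490 nm. Negative reference 0.1% DMSO, Taxol positive control. IC50 as mean ± S.D. of three independent experiments.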

Bel-7402 [5] = assay: Induction of apoptosis in human Bel7402 cells assessed as increase in Fas expression after 48 hrs by Western blotting analysis; assay type: functional, cell-based
Procedure, shortened: (§2)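 Bel-7402 cells treated with vehicle control or compound at 0.15, 0.3 or […] (so in the source). Lysates at […] protein per lane (so in the source) separated by 10% SDS-PAGE, transferred to nitrocellulose and immunoblotted, with β-actin measured as reference. Significance vs. vehicle control marked at P < 0.05 and P < 0.01.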

Bel-7402 [6] = assay: Induction of apoptosis in human Bel7402 cells assessed as viable cells at 0.15 uM after 2 days by Annexin-V/FITC-propidium iodide staining-based flow cytometry (reference value: 94.1 %); assay type: functional; settings: Bel-7402, 48 h, read-out: Activity
Bel-7402 [7] = assay: Induction of apoptosis in human Bel7402 cells assessed as viable cells at 0.6 uM after 2 days by Annexin-V/FITC-propidium iodide staining-based flow cytometry (reference value: 94.1 %); assay type: functional; settings: Bel-7402, 48 h, read-out: Activity
Bel-7402 [8] = assay: Induction of apoptosis in human Bel7402 cells at 0.3 uM after 48 hrs by propidium iodide staining-based FACS analysis (reference value: 1.67 %); assay type: functional; procedure, shortened: as §1
Bel-7402 [9] = assay: Induction of apoptosis in human Bel7402 cells assessed as increase in Bax expression after 48 hrs by Western blotting analysis; assay type: functional, cell-based; procedure, shortened: as §2
Bel-7402 [10] = assay: Induction of apoptosis in human Bel7402 cells at 0.15 uM after 48 hrs by propidium iodide staining-based FACS analysis (reference value: 1.67 %); assay type: functional; procedure, shortened: as §1
Bel-7402 [11] = assay: Induction of apoptosis in human Bel7402 cells assessed as necrotic cells at 0.3 uM after 2 days by Annexin-V/FITC-propidium iodide staining-based flow cytometry (reference value: 1.1 %); assay type: functional
Bel-7402 [12] = assay: Induction of apoptosis in human Bel7402 cells after 2 days by Annexin-V/FITC-propidium iodide staining-based flow cytometry; assay type: functional, cell-based
Bel-7402 [13] = assay: Cell cycle arrest in human Bel7402 cells assessed as accumulation at S phase at 0.15 uM after 48 hrs by propidium iodide staining-based FACS analysis (reference value: 39.17 %); assay type: functional; procedure, shortened: as §1
Bel-7402 [14] = assay: Induction of apoptosis in human Bel7402 cells assessed as early apoptotic cells at 0.3 uM after 2 days by Annexin-V/FITC-propidium iodide staining-based flow cytometry (reference value: 2.6 %); assay type: functional
Bel-7402 [15] = assay: Induction of apoptosis in human Bel7402 cells assessed as necrotic cells at 0.6 uM after 2 days by Annexin-V/FITC-propidium iodide staining-based flow cytometry (reference value: 1.1 %); assay type: functional
Bel-7402 [16] = assay: Cell cycle arrest in human Bel7402 cells assessed as accumulation at G2/M phase at 0.3 uM after 48 hrs by propidium iodide staining-based FACS analysis (reference value: 12.60 %); assay type: functional; procedure, shortened: as §1
Bel-7402 [17] = assay: Cell cycle arrest in human Bel7402 cells assessed as accumulation at G1 phase at 0.6 uM after 48 hrs by propidium iodide staining-based FACS analysis (reference value: 48.23 %); assay type: functional; procedure, shortened: as §1
Bel-7402 [18] = assay: Induction of mitochondrial membrane depolarization in human Bel7402 cells assessed as apoptotic cells after 48 hrs by JC-1 staining-based flow cytometry; assay type: functional, cell-based
Procedure, shortened: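 In triplicate, Bel-7402 cells cultured overnight, then incubated with compound (0, 0.15, 0.3, […] as printed) or vehicle for 48 h, stained with the lipophilic cationic dye JC-1. Cells with collapsed mitochondrial membrane potential counted by flow cytometry.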

Bel-7402 [19] = assay: Induction of apoptosis in human Bel7402 cells assessed as increase in caspase 3 expression after 48 hrs by Western blotting analysis; assay type: functional, cell-based; procedure, shortened: as §2
Bel-7402 [20] = assay: Induction of apoptosis in human Bel7402 cells assessed as increase in caspase 8 expression after 48 hrs by Western blotting analysis; assay type: functional, cell-based; procedure, shortened: as §2
Bel-7402 [21] = assay: Induction of apoptosis in human Bel7402 cells assessed as late apoptotic cells at 0.6 uM after 2 days by Annexin-V/FITC-propidium iodide staining-based flow cytometry (reference value: 2.2 %); assay type: functional
Bel-7402 [22] = assay: Cell cycle arrest in human Bel7402 cells assessed as accumulation at S phase at 0.3 uM after 48 hrs by propidium iodide staining-based FACS analysis (reference value: 39.17 %); assay type: functional; procedure, shortened: as §1
Bel-7402 [23] = assay: Cell cycle arrest in human Bel7402 cells assessed as accumulation at G1 phase at 0.3 uM after 48 hrs by propidium iodide staining-based FACS analysis (reference value: 48.23 %); assay type: functional; procedure, shortened: as §1
Bel-7402 [24] = assay: Induction of apoptosis in human Bel7402 cells assessed as late apoptotic cells at 0.15 uM after 2 days by Annexin-V/FITC-propidium iodide staining-based flow cytometry (reference value: 2.2 %); assay type: functional
Bel-7402 [25] = assay: Induction of apoptosis in human Bel7402 cells assessed as early and late apoptotic cells at 0.3 uM after 2 days by Annexin-V/FITC-propidium iodide staining-based flow cytometry (reference value: 4.8 %); assay type: functional
Bel-7402 [26] = assay: Induction of apoptosis in human Bel7402 cells assessed as increase in caspase 9 expression after 48 hrs by Western blotting analysis; assay type: functional, cell-based; procedure, shortened: as §2
Bel-7402 [27] = assay: Cell cycle arrest in human Bel7402 cells assessed as accumulation at G1 phase at 0.15 uM after 48 hrs by propidium iodide staining-based FACS analysis (reference value: 48.23 %); assay type: functional; procedure, shortened: as §1
Bel-7402 [28] = assay: Induction of apoptosis in human Bel7402 cells at 0.6 uM after 48 hrs by propidium iodide staining-based FACS analysis (reference value: 1.67 %); assay type: functional; procedure, shortened: as §1
Bel-7402 [29] = assay: Induction of apoptosis in human Bel7402 cells assessed as early apoptotic cells at 0.6 uM after 2 days by Annexin-V/FITC-propidium iodide staining-based flow cytometry (reference value: 2.6 %); assay type: functional

**Q.** `C=C1C(=O)[C@@]23C(=O)O[C@H]4CCC(C)(C)[C@H]5[C@H](O)OC[C@@]45[C@@H]2CC[C@@H]1[C@H]3OC(=O)c1ccc(Cl)cc1` was tested. Which Activity (Bel-7402 [1]) did it give?
**A.** 82.4%

**Q.** And the Activity (Bel-7402 [2])?
**A.** 15.1%

**Q.** What about the Activity (Bel-7402 [3]) of the same molecule?
**A.** 14.3%

**Q.** And the Activity (Bel-7402 [4])?
**A.** 54.4%

**Q.** What about the IC50 (MGC-803) of the same molecule?
**A.** 1220 nM

**Q.** And the Activity (Bel-7402 [5])?
**A.** Dose-dependent effect

**Q.** What about the viability at 0.15 µM (Bel-7402 [6]) of the same molecule?
**A.** 84.6%

**Q.** What about the viability at 0.6 µM (Bel-7402 [7]) of the same molecule?
**A.** 48.8%

**Q.** And the Activity (Bel-7402 [8])?
**A.** 14.86%

**Q.** And the Activity (Bel-7402 [9])?
**A.** Dose-dependent effect

**Q.** And the Activity (Bel-7402 [10])?
**A.** 2.07%

**Q.** And the Activity (Bel-7402 [11])?
**A.** 0.3%

**Q.** What about the Activity (Bel-7402 [12]) of the same molecule?
**A.** Dose-dependent effect

**Q.** What about the Activity (Bel-7402 [13]) of the same molecule?
**A.** 38.72%

**Q.** And the Activity (Bel-7402 [14])?
**A.** 14.8%

**Q.** And the Activity (Bel-7402 [15])?
**A.** 0.7%

**Q.** What about the Activity (Bel-7402 [16]) of the same molecule?
**A.** 20.48%

**Q.** What about the Activity (Bel-7402 [17]) of the same molecule?
**A.** 51.07%

**Q.** And the Activity (Bel-7402 [18])?
**A.** Dose-dependent effect

**Q.** And the Activity (Bel-7402 [19])?
**A.** Dose-dependent effect

**Q.** And the Activity (Bel-7402 [20])?
**A.** Dose-dependent effect

**Q.** What about the Activity (Bel-7402 [21]) of the same molecule?
**A.** 28.1%

**Q.** What about the Activity (Bel-7402 [22]) of the same molecule?
**A.** 29.24%

**Q.** What about the Activity (Bel-7402 [23]) of the same molecule?
**A.** 50.28%

**Q.** What about the Activity (Bel-7402 [24]) of the same molecule?
**A.** 5.5%

**Q.** What about the Activity (Bel-7402 [25]) of the same molecule?
**A.** 33.3%

**Q.** And the Activity (Bel-7402 [26])?
**A.** Dose-dependent effect

**Q.** And the Activity (Bel-7402 [27])?
**A.** 46.18%

**Q.** And the Activity (Bel-7402 [28])?
**A.** 31.97%

**Q.** And the Activity (Bel-7402 [29])?
**A.** 22.4%
